From ChEMBL document CHEMBL1121783, “Potential inhibitors of nucleotide biosynthesis. 1. Nitrosoureidonucleosides. 2” (J Med Chem, 1981)
Active and inactive are the calls of the source. No cut-off for these calls is given here.

Legend:
[1] = Half-life in plasma by using UV method; assay type: ADME, cell-free
[2] = Half-life in pH 7 phosphate buffer by using high-performance LC method
HEp-2 [3] = assay: Growth, % of control, at a dose of 20 ug/ml against growth of H.Ep.-2 cells; 75-80%; details: Homo sapiens
Nucleic Acid [4] = assay: Percent inhibitory activity dose at 100 ug/mL to inhibit the incorporation of hypoxanthine and gaunine in DNA; assay type: functional
[5] = Activity against hypoxanthine phosphoribosyltransferase; Not significant; assay type: functional
P388 [6] = assay: Activity against P388 leukemia cells; Inactive; assay type: functional; details: Mus musculus
Outline: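 In vivo P388 leukemia model; compound given daily for 9 days; activity scored as percent increase in life span (ILS).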

Nucleic Acid [7] = assay: Percent inhibitory activity dose at 100 ug/mL to inhibit the incorporation of hypoxanthine and gaunine in RNA; assay type: functional
[8] = Half-life in pH 7 phosphate buffer by using high-performance LC method; remark: listed apart in the source
P388 [9] = assay: Activity at a dose of 200 mg/kg for 9 days against P388 leukemia cells; assay type: functional; details: Mus musculus, P388, 216 h
Outline: (§1)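 P388 leukemia test: the compound was given daily for 9 days at 200 or 400 mg/kg. Activity is reported as percent increase in life span (ILS).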

P388 [10] = assay: Activity at a dose of 400 mg/kg against P388 leukemia cells; assay type: functional; details: Mus musculus; outline: as §1
[11] = Half-life in pH 7 phosphate buffer by using high-performance LC method; remark: listed apart in the source
HEp-2 [12] = assay: Growth, % of control, at a dose of 20 ug/ml against growth of H.Ep.-2 cells; 75-80%; details: Homo sapiens; remark: listed apart in the source

## Cc1cn(C2C[C@H](O)[C@@H](C(=O)NCCN(N=O)C(=O)NC3CCCCC3)O2)c(=O)[nH]c1=O (some centres not stated)
[1]
  half-life: 11 h

## O=NN(CCCl)C(=O)NC1CCCCC1 [LOMUSTINE]
[2]
  half-life: 0.88 h

## Cc1cn(C2CC(O)C(C(=O)NCCNC(=O)N(C)N=O)O2)c(=O)[nH]c1=O (configuration not stated)
[2]
  half-life: 29 h

## CNC(=O)NCCNC(=O)[C@H]1OC(n2cnc3c(O)ncnc32)[C@H](O)[C@@H]1O (some centres not stated)
HEp-2 [3]
  growth, % of control at 20 µg/mL: 75%

## CN(N=O)C(=O)NCCNC(=O)[C@H]1OC(n2cnc3c(O)ncnc32)[C@H](O)[C@@H]1O (some centres not stated)
Nucleic Acid [4]
  inhibition: 35%
[5]
  inhibition: inactive
P388 [6]
  inhibition: inactive
Nucleic Acid [7]
  inhibition: 61%
[8]
  half-life: 127 h

## CN(N=O)C(=O)NCCNC(=O)[C@H]1OC(n2ccc(=O)[nH]c2=O)[C@H](O)[C@@H]1O (some centres not stated)
P388 [9]
  ILS at 200 mg/kg: 28%
P388 [10]
  ILS at 400 mg/kg: 26%
[11]
  half-life: 17 h

## CN(N=O)C(N)=O [N-METHYL-N-NITROSUREA]
[2]
  half-life: 0.12 h

## O=NN(CCNC(=O)[C@H]1OC(n2ccc(=O)[nH]c2=O)[C@H](O)[C@@H]1O)C(=O)NC1CCCCC1 (some centres not stated)
[11]
  half-life: 8 h
HEp-2 [12]
  growth, % of control at 20 µg/mL: 75%

## CNC(=O)NCCNC(=O)C1OC(n2cc(C)c(=O)[nH]c2=O)CC1O (configuration not stated)
HEp-2 [3]
  growth, % of control at 20 µg/mL: 75%

## O=NN(CCNC(=O)[C@H]1OC(n2cnc3c(O)ncnc32)[C@H](O)[C@@H]1O)C(=O)NC1CCCCC1 (some centres not stated)
[2]
  half-life: 12 h
